# Apaf1 activ = activators of human Apaf-1 apoptosome, primary screen, biochemical, DEVD-Rh110 fluorescence, uHTS; Apaf-1 apoptosome caspase-3 activation; stronger effect = lower value; AID 489031, 2010; activity change, negative = activation, % at 20 µM; 330,000 tested, 0.31% active;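 active means activity change at or below -40% at 20 µM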
# Target sequence (O14727 whole entry, looked up): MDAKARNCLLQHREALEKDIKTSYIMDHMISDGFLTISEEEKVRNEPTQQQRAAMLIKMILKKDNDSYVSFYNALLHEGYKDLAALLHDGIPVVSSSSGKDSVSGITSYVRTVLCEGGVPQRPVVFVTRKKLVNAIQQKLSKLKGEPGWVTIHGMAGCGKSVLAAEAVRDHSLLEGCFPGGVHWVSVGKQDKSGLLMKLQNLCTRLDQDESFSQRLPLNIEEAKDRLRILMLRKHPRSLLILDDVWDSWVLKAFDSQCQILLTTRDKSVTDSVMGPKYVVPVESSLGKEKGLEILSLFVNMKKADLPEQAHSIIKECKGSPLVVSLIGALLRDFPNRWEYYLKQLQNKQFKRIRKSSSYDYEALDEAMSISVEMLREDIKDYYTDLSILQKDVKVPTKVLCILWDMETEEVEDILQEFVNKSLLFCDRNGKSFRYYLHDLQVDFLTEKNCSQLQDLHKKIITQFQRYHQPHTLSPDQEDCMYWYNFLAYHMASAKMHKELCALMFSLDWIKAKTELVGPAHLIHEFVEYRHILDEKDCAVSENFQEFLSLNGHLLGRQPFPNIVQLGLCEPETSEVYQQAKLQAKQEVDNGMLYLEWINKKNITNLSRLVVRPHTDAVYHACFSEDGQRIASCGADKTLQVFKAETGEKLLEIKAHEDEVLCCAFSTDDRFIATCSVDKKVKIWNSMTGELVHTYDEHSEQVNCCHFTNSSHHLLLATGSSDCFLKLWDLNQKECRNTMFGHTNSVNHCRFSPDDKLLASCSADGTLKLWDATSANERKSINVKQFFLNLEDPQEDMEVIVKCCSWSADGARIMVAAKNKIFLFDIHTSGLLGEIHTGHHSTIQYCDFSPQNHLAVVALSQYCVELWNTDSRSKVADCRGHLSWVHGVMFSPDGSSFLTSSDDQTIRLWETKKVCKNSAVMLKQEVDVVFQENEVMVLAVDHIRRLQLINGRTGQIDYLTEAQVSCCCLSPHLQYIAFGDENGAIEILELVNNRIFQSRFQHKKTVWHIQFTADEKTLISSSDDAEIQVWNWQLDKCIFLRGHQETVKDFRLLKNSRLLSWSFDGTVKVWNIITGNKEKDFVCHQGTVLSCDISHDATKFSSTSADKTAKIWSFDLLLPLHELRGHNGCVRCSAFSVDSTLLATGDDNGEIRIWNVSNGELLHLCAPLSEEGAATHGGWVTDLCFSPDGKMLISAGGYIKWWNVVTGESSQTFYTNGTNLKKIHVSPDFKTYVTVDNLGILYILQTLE
#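 Material: biochemical Apaf-1 apoptosome reconstitution; Medium: 20 mM HEPES buffer, pH 7.5, containing CHAPS and BSA; Reagent: dATP, cytochrome c, and (Z-DEVD)2-Rh110 caspase-3 substrate; Times: 30 min preincubation, 50 min reaction, room temperature; Signal: Rh110 fluorescence, excitation 480 nm, emission 540 nm; Measure: Caspase-3 activity via Apaf-1.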
# Rh110 act interf = Rh110 fluorescence interference by putative Apaf-1 activators, confirmation, artefact control for Apaf-1 activator project, biochemical, 20 µM; shares compounds with Apaf1 activ; quenched caspase reaction, Ex480/Em540; fluorescence interference (activity change), % at 20 µM, hits read low; 980 tested, under 10 active;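 active means mean activity change at or below -40% when tested at 20 µM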
# Apaf-1 act conf = Apaf-1 activators, single-dose retest, confirmation, biochemical, fluorescence, DEVD-Rh110, 20 µM; shares compounds with Apaf1 activ; reconstituted apoptosome caspase-3 activity; stronger effect = lower value; activity change, negative = activation, % at 20 µM; 980 tested, 5% active; AID 504617, 2011;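 active means mean activity change at or below -40%, meaning activation of 40% or more, at 20 µM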
# The depositor's hits bear a star; / = no result shown. The list is a sample of the results.
SMILES,Apaf1 activ,Rh110 act interf,Apaf-1 act conf
COc1ccc(C(C(=O)NC2CCCC2)N(Cc2ccc(F)cc2)C(=O)c2ccn[nH]2)cc1OC (stereo not drawn),-105*,-5,10
CCC1Nc2ncnc(N3CCN(c4ccccc4)CC3)c2N(Cc2ccccc2)C1=O (stereo not drawn),60,/,/
COc1ccc(/C=C2/C(=O)N(c3ccccc3)N=C2C)cc1,96,/,/
COc1cc([N+](=O)[O-])cc(/C=N/NC(=O)C(C)Nc2cccc3ccccc23)c1O (stereo not drawn),93,/,/
COc1ccc2c(c1OC)C(=O)OC2C1c2c(cc3c(c2OC)OCO3)CCN1C (stereo not drawn),5,/,/
O=C1N(c2ccccc2)c2ccccc2C1(Cc1ccncc1)Cc1ccncc1,5,/,/
Cc1cc(C)cc(Oc2coc3cc(OC(=O)c4cccs4)ccc3c2=O)c1,-560*,10,12
O=C(COC(=O)/C=C/c1ccc(OC(F)F)cc1)NC1CCCCCC1,-64*,7,12
O=C1C(Cl)=C(NCCN2CCCCC2)C(=O)c2ccccc21,68,/,/
FC(F)(F)c1ccc(CN2C[C@@H]3C(c4ccc(Cl)nc4)C4(c5cccnc5)CC3(C4)[C@H]2c2ccccc2)cc1 (stereo partly drawn),42,/,/
O=C(NCCCn1ccnc1)c1cn(Cc2ccc(F)cc2)nn1,-41*,4,0
CC(C)(C)NC(=O)CC1C(=O)NCCN1Cc1c(F)cccc1Cl (stereo not drawn),-41*,1,7
CC(C)n1cnc2c(N(C)c3ccccc3)nc(N(CCN(C)C)Cc3ccccc3)nc21,44,/,/
C#CCOCCOCCOCCNc1nc(N2CCN(C(=O)CCCCCCCCCCNC(=O)Cn3cc(CCCCCN)nn3)CC2)nc(N2CCN(C(=O)CCCCCCCCCCNC(=O)Cn3cc(C[C@@H](C)O)nn3)CC2)n1,71,/,/
CCCCCCCCCCOC(=O)Cn1c(COc2ccc(OC)cc2)[n+](C)c2ccccc21,72,/,/
C1=CC2c3ccccc3NC(c3ccncc3)C2C1 (stereo not drawn),49,/,/
COc1cc(-c2ccc(Nc3ccccc3C(=O)O)c(OC)c2)ccc1Nc1ccccc1C(=O)O,48,/,/
COc1ccc(-c2nc(-c3ccc(Br)o3)no2)cc1OC,-45*,7,17
CNC[C@H](CC1CCCCC1)NC[C@H](Cc1ccccc1)NCCC12CC3CC(CC(C3)C1)C2,74,/,/
CN(C)S(=O)(=O)Oc1cccc(C(=O)Nc2ccc(Cl)c(Cl)c2)c1,-40*,2,14
COc1ccc(OC)c(C2=NOC(C(=O)Nc3ccc4c(c3)OCCO4)C2)c1 (stereo not drawn),42,/,/
OCCN1CCN(CC/C=C2/c3ccccc3Sc3ccc(Cl)cc32)CC1,43,/,/
CC(C)(C)c1ccc(C(O)CCCN2CCC(C(O)(c3ccccc3)c3ccccc3)CC2)cc1 (stereo not drawn),53,/,/
COc1ccc(C2=NCN(c3ccc(C)cc3)C(=S)N2)cc1,-555*,9,17
CCCCC[n+]1ccn(C2=C([O-])c3ccccc3C(=O)/C2=N\S(=O)(=O)c2ccc(Cl)cc2)c1,70,/,/
SMILES,Apaf1 activ,Rh110 act interf,Apaf-1 act conf
Cc1ccc(S(=O)(=O)N(C)C)cc1NC(=S)Nc1cccc2ccccc12,93,/,/
Cc1c(CCC(C)C)c(=O)n2c([nH]c3ccccc32)c1C#N,60,/,/
CC(C)C(NS(=O)(=O)c1ccc2c(c1)oc(=O)n2C)C(=O)N1CCN(C2CCCCC2)CC1 (stereo not drawn),-54*,1,9
COc1cccc(-c2sc3ccc(OC)cc3c2-c2ccc(OCCN(C)C)cc2)c1,75,/,/
CCC[C@@H](CN1CCC[C@H]1CN1C(N)=NC[C@@H]1Cc1ccccc1)N1C[C@@H]([C@H](C)CC)N(CCCC2CCCC2)C1=N,77,/,/
COc1ccc(OCc2cc(C(=O)N3CCC(OC)CC3)no2)c2ccccc12,49,/,/
O=C(O)c1ccc(NC2=C(n3nnc4ccccc43)C(=O)c3ccccc3C2=O)cc1,73,/,/
CCCCc1nn2c(N)c(/C=C3\C=Nc4ccccc43)c(=O)nc2s1,-459*,19,30
CCN1CCc2c(sc(NC(=O)c3cc4ccccc4cc3OC)c2C(N)=O)C1,65,/,/
COc1ccc(/C=C2/C(=O)N(c3c(F)c(F)c(F)c(F)c3F)N=C2C)cc1,54,/,/
Cc1ccc(NC(=O)C2CCN(C(=O)[C@@H]3Cc4ccccc4CN3)CC2)c(C)c1,-72*,-4,9
CC(C)C[C@@H]1CN=C(N)N1C[C@@H]1CCCN1C[C@@H](C(C)C)N1C[C@@H](Cc2ccccc2)N(CCCC2CCCC2)C1=N,55,/,/
Cc1ccc(S(=O)(=O)N2CCN(C(=O)COC(=O)c3ccc([N+](=O)[O-])o3)CC2)c(C)c1,59,/,/
CCc1sc(NC(=O)CCC(=O)O)nc1-c1cc2ccccc2oc1=O,-223*,3,3
Oc1cccc(C=NCc2ccccc2)c1O,82,/,/
CS(=O)(=O)Nc1ccc(C(=O)Nc2ccc3c(c2)OCO3)cc1,-58*,-4,1
CCCCCc1cc(=O)oc2c(C(CCN3CCCC(C)C3)c3cc(OC)c(OC)c(OC)c3)c(OC)cc(OC)c12 (stereo not drawn),60,/,/
CN(C)CCCN(C(=O)c1ccco1)c1nc2ccc(F)cc2s1,-99*,6,10
CN1CCCC1CCNc1ccc2sc3ccccc3c(=O)c2c1 (stereo not drawn),44,/,/
Cc1nnc(N=c2ssnc2Cl)o1,50,/,/
CC[C@@H](C)[C@@H]1CN([C@@H](CN2CCC[C@H]2CN2C(N)=NC[C@H]2CC(C)C)C(C)C)C(=N)N1CCc1ccc(Cl)c(Cl)c1,63,/,/
NC1=NC[C@H](CC2CCCCC2)N1CCc1cc(C(F)(F)F)cc(C(F)(F)F)c1,74,/,/
COc1ccc(CC(=O)NNS(=O)(=O)c2ccc([N+](=O)[O-])cc2)cc1OC,-479*,6,11
C#CCOCCOCCOCCNc1nc(N2CCN(C(=O)CCCCCCCCCCNC(=O)[C@H](CCCCN)n3cc(C)nn3)CC2)nc(N2CCN(C(=O)CCCCCCCCCCNC(=O)[C@@H]([C@H](C)O)n3cc(C)nn3)CC2)n1,54,/,/
CSc1ccc2c(c1)N(CCC1CCCCN1C)c1ccccc1S2 (stereo not drawn),55,/,/
SMILES,Apaf1 activ,Rh110 act interf,Apaf-1 act conf
C/C(CCN1CCc2nc(-c3ccccc3)c(-c3ccccc3)cc2C1)=N\OC[C@@H](C)[C@H](OCc1ccccc1)C(C)C,47,/,/
Clc1ccc(-c2ccc(CNCC3CCCO3)o2)cc1 (stereo not drawn),-131*,5,3
CCN(CC(=O)Nc1ccccc1OC)C(=O)c1ccccc1Sc1ccccc1C#N,58,/,/
CSc1ccccc1NC(=O)c1cc(S(=O)(=O)N(C)C)ccc1N1CCCC1,52,/,/
Cc1ccc(O)c(CNc2cccc3cccnc23)c1,93,/,/
COc1cc(/C=C/c2nc(N)nc(-c3ccccc3O)n2)cc(OC)c1OC,-517*,14,17
O=c1[nH]c(Nc2ccc(F)cc2)cc2ccccc12,95,/,/
OC(CNCC1CCCO1)Cn1c2ccc(Cl)cc2c2cc(Cl)ccc21 (stereo not drawn),43,/,/
Cc1ccc(NC(=S)Nc2cccc3cnccc23)cc1C,53,/,/
Cn1c(CN2CCCC2)nc2cc(NC(=O)COc3ccccc3)ccc21,53,/,/
COc1ccc(NC(=O)N2CCCC2C(=O)Nc2ccccc2)cc1 (stereo not drawn),-41*,1,13
COc1ccc2c(c1)Cc1sc(NC(=O)c3ccccc3)nc1-2,83,/,/
CCN(C(=O)c1coc(=O)c(Br)c1)c1ccc2c(c1)OCO2,59,/,/
CC(=O)c1ccc(OCC(=O)NCC(c2ccco2)N2CCCCC2)cc1 (stereo not drawn),-44*,7,13
CC(=O)N(/N=C1\Sc2ccccc2C1=O)c1ccccc1C,90,/,/
